Reference: ChEMBL document CHEMBL4406794, “N-(7-Cyano-6-(4-fluoro-3-(2-(3-(trifluoromethyl)phenyl)acetamido)phenoxy)benzo[d]thiazol-2-yl)cyclopropanecarboxamide (TAK-632) Analogues as Novel Necroptosis Inhibitors by Targeting Receptor-Interacting Protein Kinase 3 (RIPK3): Synthesis, Structure-Activity Relationships, and in Vivo Efficacy” (J Med Chem, 2019)

What was measured:
[1] = target: Epidermal growth factor receptor (Homo sapiens) (UniProt P00533); assay: Inhibition of wild-type human partial length EGFR (R669 to V1011 residues) expressed in bacterial expression system assessed as enzyme remaining activity at 1000 nM by Kinomescan method relative to control
Method in brief: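 KINOMEscan binding competition. […] Incubation was 1 h at room temperature with shaking, then bead wash and elution with 0.5 μM nonbiotinylated ligand for 30 min. Eluted kinase was quantified by qPCR. Compound was diluted from 40× DMSO stocks to 1000 nM final.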

[2] = Clearance in Sprague-Dawley rat at 1 mg/kg, iv by LC-tandem mass spectrometry analysis; type: ADME, organism-based; settings: in vivo
Method in brief: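 Male Sprague-Dawley rats dosed once i.v. at 1 mg/kg or intragastrically at 5 mg/kg. Compound dissolved in 5% DMSO, 10% Tween 80, 75% physiological saline at 0.2 and 1 mg/mL. Blood taken at several time points, plasma spun at 4 °C, stored at -80 °C, assayed by LC/MS/MS. Parameters from individual animals by noncompartmental analysis.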

Epidermal growth factor receptor (Homo sapiens), sequence (P00533 whole entry, the tested form may be a part): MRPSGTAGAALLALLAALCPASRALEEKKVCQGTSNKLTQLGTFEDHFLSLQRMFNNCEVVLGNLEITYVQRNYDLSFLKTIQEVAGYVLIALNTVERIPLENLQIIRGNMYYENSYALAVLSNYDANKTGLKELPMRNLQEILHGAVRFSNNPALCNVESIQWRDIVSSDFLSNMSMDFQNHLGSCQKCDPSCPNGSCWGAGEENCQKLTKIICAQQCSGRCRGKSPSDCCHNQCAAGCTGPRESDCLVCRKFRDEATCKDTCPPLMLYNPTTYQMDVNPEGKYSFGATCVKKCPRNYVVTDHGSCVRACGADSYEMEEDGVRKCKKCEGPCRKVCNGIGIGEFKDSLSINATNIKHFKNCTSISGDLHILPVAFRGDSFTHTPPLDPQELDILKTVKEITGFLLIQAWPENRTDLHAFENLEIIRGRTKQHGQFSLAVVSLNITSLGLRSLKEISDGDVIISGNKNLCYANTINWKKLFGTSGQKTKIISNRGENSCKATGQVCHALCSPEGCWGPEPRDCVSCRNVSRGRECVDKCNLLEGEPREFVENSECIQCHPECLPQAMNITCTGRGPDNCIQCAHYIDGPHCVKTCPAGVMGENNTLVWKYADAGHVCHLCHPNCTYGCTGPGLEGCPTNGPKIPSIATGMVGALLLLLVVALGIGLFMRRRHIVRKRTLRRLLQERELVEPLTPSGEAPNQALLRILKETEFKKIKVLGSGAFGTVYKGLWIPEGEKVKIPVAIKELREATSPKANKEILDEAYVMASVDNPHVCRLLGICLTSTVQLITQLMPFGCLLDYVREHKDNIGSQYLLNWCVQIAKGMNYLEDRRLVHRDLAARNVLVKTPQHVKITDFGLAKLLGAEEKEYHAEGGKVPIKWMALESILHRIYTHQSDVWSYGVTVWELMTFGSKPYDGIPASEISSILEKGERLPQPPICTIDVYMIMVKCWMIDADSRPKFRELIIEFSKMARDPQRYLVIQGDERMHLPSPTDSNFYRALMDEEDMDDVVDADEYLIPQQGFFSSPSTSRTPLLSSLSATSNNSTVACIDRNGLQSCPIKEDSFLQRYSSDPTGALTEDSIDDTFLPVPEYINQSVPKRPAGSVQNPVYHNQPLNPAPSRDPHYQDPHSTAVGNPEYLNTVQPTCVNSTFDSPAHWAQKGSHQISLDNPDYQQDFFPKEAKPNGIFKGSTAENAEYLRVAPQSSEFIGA

**Q.** For `O=C(Nc1cccc(Br)c1)Nc1cc(Oc2ccc3nc(NC(=O)C4CC4)sc3c2)ccc1F`, which Activity [1] is on record?
**A.** 33%

**Q.** What about the clearance [2] of the same compound?
**A.** 2.6 mL/min/kg
